Data taken from ChEMBL document CHEMBL4325893, “Synthesis and antibacterial profiles of targeted triclosan derivatives” (2019).
Converted amounts (≈) assume the structure as drawn.

What was measured:
[1] = tested on: Staphylococcus epidermidis; test: Antibacterial activity against Staphylococcus epidermidis 155 after 18 hrs; type: functional; details: Staphylococcus epidermidis, 155, 18 h
Procedure, shortened: (§1)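 Broth microdilution in Nutrient Broth No. 2; stocks in ethanol diluted to 0.01–128 µg/ml (triclosan) or 0.25–256 µg/ml (glycosides). Overnight 37 °C NB2 cultures diluted 1 in 10^4 in saline and added to the dilutions. Incubation at 37 °C with agitation, OD read every 15 min; MIC is the lowest concentration preventing any OD rise after 18 h.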

[2] = tested on: Staphylococcus aureus; test: Antibacterial activity against Staphylococcus aureus ATCC 25923 after 18 hrs; type: functional; details: ATCC 25923, 18 h; procedure, shortened: as §1
[3] = tested on: Escherichia coli; test: Antibacterial activity against Escherichia coli 700728 after 18 hrs; type: functional; details: Escherichia coli, 700728, 18 h; procedure, shortened: as §1
[4] = tested on: Streptococcus agalactiae; test: Antibacterial activity against Streptococcus agalactiae OCC 182 after 18 hrs; type: functional; details: OCC 182, 18 h
Procedure, shortened: (§2)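 Broth microdilution in Nutrient Broth No. 2. Ethanol stocks were diluted in broth to 0.01–128 µg/ml for triclosan and 0.25–256 µg/ml for glycosides. Overnight 37°C NB2 cultures were diluted 1 in 10^4 in saline and added to the wells. Plates were incubated at 37°C with OD read every 15 min after agitation. MIC was the lowest concentration giving no OD increase at 18 h.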

[5] = tested on: Bacillus cereus; test: Antibacterial activity against Bacillus cereus ATCC 14579 after 18 hrs; type: functional; details: ATCC 14579, 18 h; procedure, shortened: as §1
[6] = tested on: Streptococcus pneumoniae; test: Antibacterial activity against Streptococcus pneumoniae ATCC 49619 after 18 hrs; type: functional; details: ATCC 49619, 18 h; procedure, shortened: as §2
[7] = tested on: Pseudomonas aeruginosa; test: Antibacterial activity against Pseudomonas aeruginosa ATCC 27853 after 18 hrs; type: functional; details: ATCC 27853, 18 h; procedure, shortened: as §1
[8] = tested on: Salmonella enterica subsp. enterica serovar Abony; test: Antibacterial activity against Salmonella enterica subspecies enterica serotype Abony NCTC 6017 after 18 hrs; type: functional; details: NCTC 6017, 18 h; procedure, shortened: as §1
[9] = tested on: Klebsiella pneumoniae; test: Antibacterial activity against Klebsiella pneumoniae ATCC 13883 after 18 hrs; type: functional; details: ATCC 13883, 18 h; procedure, shortened: as §1
[10] = tested on: Staphylococcus aureus; test: Antibacterial activity against Staphylococcus aureus ATCC 6538 after 18 hrs; type: functional; details: ATCC 6538, 18 h; procedure, shortened: as §1
[11] = tested on: Salmonella enteritidis; test: Antibacterial activity against Salmonella enterica subspecies enterica serotype Enteritidis 13076 after 18 hrs; type: functional, Salmonella enterica subsp. enterica serovar Enteritidis; details: Salmonella enterica, 13076, 18 h; procedure, shortened: as §1
[12] = tested on: Citrobacter freundii; test: Antibacterial activity against Citrobacter freundii OCC 851 after 18 hrs; type: functional; details: OCC 851, 18 h; procedure, shortened: as §1
[13] = tested on: Streptococcus pyogenes; test: Antibacterial activity against Streptococcus pyogenes ATCC 19615 after 18 hrs; type: functional; details: ATCC 19615, 18 h; procedure, shortened: as §2
[14] = tested on: Staphylococcus aureus; test: Antibacterial activity against Staphylococcus aureus ATCC 29213 after 18 hrs; type: functional; details: ATCC 29213, 18 h; procedure, shortened: as §1
[15] = Antibacterial activity against Salmonella enterica subspecies enterica serotype Nottingham NCTC 7832 after 18 hrs; type: functional, Salmonella enterica subsp. enterica serovar Nottingham; details: NCTC 7832, 18 h; procedure, shortened: as §1
[16] = tested on: Escherichia coli; test: Antibacterial activity against Escherichia coli ATCC 10536 after 18 hrs; type: functional; details: ATCC 10536, 18 h; procedure, shortened: as §1
[17] = tested on: Klebsiella aerogenes; test: Antibacterial activity against Klebsiella aerogenes NCTC 8167 after 18 hrs; type: functional; details: NCTC 8167, 18 h; procedure, shortened: as §1
[18] = tested on: Escherichia coli; test: Antibacterial activity against Escherichia coli OCC 122 after 18 hrs; type: functional; details: OCC 122, 18 h; procedure, shortened: as §1
[19] = tested on: Enterococcus faecalis; test: Antibacterial activity against Enterococcus faecalis ATCC 29212 after 18 hrs; type: functional; details: ATCC 29212, 18 h; procedure, shortened: as §1
[20] = tested on: Staphylococcus epidermidis; test: Antibacterial activity against Staphylococcus epidermidis ATCC 14990 after 18 hrs; type: functional; details: ATCC 14990, 18 h; procedure, shortened: as §1
[21] = tested on: Escherichia hermannii; test: Antibacterial activity against Escherichia hermannii 33650 after 18 hrs; type: functional; details: Atlantibacter hermannii, 33650, 18 h; procedure, shortened: as §1
[22] = tested on: Enterococcus faecalis; test: Antibacterial activity against Enterococcus faecalis ATCC 33186 after 18 hrs; type: functional; details: ATCC 33186, 18 h; procedure, shortened: as §1
[23] = tested on: Cronobacter sakazakii; test: Antibacterial activity against Cronobacter sakazakii 29544 after 18 hrs; type: functional; details: Cronobacter sakazakii, 29544, 18 h; procedure, shortened: as §1
[24] = tested on: Proteus vulgaris; test: Antibacterial activity against Proteus vulgaris OCC 195 after 18 hrs; type: functional; details: OCC 195, 18 h; procedure, shortened: as §1
[25] = tested on: Hafnia alvei; test: Antibacterial activity against Hafnia alvei 13337 after 18 hrs; type: functional; details: Hafnia alvei, 13337, 18 h; procedure, shortened: as §1
[26] = tested on: Staphylococcus epidermidis; test: Antibacterial activity against Staphylococcus epidermidis ATCC 12228 after 18 hrs; type: functional; details: ATCC 12228, 18 h; procedure, shortened: as §1
[27] = Antibacterial activity against Salmonella enterica subspecies enterica serotype Arizonae OCC 706 after 18 hrs; type: functional, Salmonella enterica subsp. enterica serovar Arizonae; details: OCC 706, 18 h; procedure, shortened: as §1
[28] = tested on: Streptococcus pneumoniae; test: Antibacterial activity against Streptococcus pneumoniae 6305 after 18 hrs; type: functional; details: Streptococcus pneumoniae, 6305, 18 h; procedure, shortened: as §2
[29] = tested on: Bacillus subtilis; test: Antibacterial activity against Bacillus subtilis NCTC 10073 after 18 hrs; type: functional; details: NCTC 10073, 18 h; procedure, shortened: as §1

MIC [1]: 0.5 µg/mL (≈ 1.19 µM)
MIC [2]: 0.5 µg/mL (≈ 1.19 µM)
MIC [3]: 0.5 to 4 µg/mL (≈ 1.19 to 9.49 µM)
MIC [4]: 128 µg/mL (≈ 304 µM)
MIC [5]: 128 µg/mL (≈ 304 µM)
MIC [6]: 64 µg/mL (≈ 152 µM)
MIC [7]: > 256 µg/mL
MIC [8]: 2 to 8 µg/mL (≈ 4.74 to 19 µM)
MIC [9]: 0.5 µg/mL (≈ 1.19 µM)
MIC [10]: 0.5 µg/mL (≈ 1.19 µM)
MIC [11]: 2 to 8 µg/mL (≈ 4.74 to 19 µM)
MIC [12]: 8 µg/mL (≈ 19 µM)
MIC [13]: 16 µg/mL (≈ 37.9 µM)
MIC [14]: 0.5 µg/mL (≈ 1.19 µM)
MIC [15]: 2 to 8 µg/mL (≈ 4.74 to 19 µM)
MIC [16]: 0.5 to 4 µg/mL (≈ 1.19 to 9.49 µM)
MIC [17]: 4 µg/mL (≈ 9.49 µM)
MIC [18]: 0.5 to 4 µg/mL (≈ 1.19 to 9.49 µM)
MIC [19]: 128 µg/mL (≈ 304 µM)
MIC [20]: 0.5 µg/mL (≈ 1.19 µM)
MIC [21]: 1 µg/mL (≈ 2.37 µM)
MIC [22]: 128 µg/mL (≈ 304 µM)
MIC [23]: 8 µg/mL (≈ 19 µM)
MIC [24]: 16 µg/mL (≈ 37.9 µM)
MIC [25]: 0.5 µg/mL (≈ 1.19 µM)
MIC [26]: 0.5 µg/mL (≈ 1.19 µM)
MIC [27]: 2 to 8 µg/mL (≈ 4.74 to 19 µM)
MIC [28]: 64 µg/mL (≈ 152 µM)
MIC [29]: 32 µg/mL (≈ 75.9 µM)
SMILES: O[C@@H]1[C@@H](Oc2cc(Cl)ccc2Oc2ccc(Cl)cc2Cl)OC[C@@H](O)[C@H]1O
